Measurements published in ChEMBL document CHEMBL5107959, “Structure-activity relationships of valine, tert-leucine, and phenylalanine amino acid-derived synthetic cannabinoid receptor agonists related to ADB-BUTINACA, APP-BUTINACA, and ADB-P7AICA” (RSC Med Chem, 2022).

Columns and labels:
Cannabinoid receptor 1 [1] = molecular target: T1, Cannabinoid receptor 1 (Homo sapiens, UniProt P21554); assay: Agonist activity at CB1 receptor (unknown origin) expressed in human HEK293T cells co-expressing beta-arrestin2 assessed as beta-arrestin2 recruitment by measuring maximal luminescence using furimazine as substrate at 100 uM by Nano-Glo live cell reagent assay relative to CP55940; type: functional, cell-based
T1 sequence (P21554 whole entry): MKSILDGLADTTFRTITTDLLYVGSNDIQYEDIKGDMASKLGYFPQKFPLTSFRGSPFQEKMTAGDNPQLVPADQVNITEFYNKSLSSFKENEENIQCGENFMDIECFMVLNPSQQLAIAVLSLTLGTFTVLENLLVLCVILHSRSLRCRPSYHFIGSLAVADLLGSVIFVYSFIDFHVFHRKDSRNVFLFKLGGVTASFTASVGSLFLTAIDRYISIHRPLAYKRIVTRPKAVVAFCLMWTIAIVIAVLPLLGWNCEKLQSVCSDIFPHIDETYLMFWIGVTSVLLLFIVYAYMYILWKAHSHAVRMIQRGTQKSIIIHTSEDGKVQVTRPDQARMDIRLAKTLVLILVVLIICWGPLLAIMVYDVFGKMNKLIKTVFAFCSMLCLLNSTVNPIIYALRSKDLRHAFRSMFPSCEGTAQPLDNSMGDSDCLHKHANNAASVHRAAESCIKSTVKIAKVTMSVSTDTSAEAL
Outline: (§1)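 βarr2 recruitment by NanoBiT split-luciferase complementation in HEK293T stably expressing CB1-βarr2 or CB2-βarr2. Cells seeded on poly-D-lysine overnight, washed into Opti-MEM. Nano-Glo Live Cell reagent (furimazine) equilibrated 10 min, then compound added and luminescence followed 2 h. […] Value read at highest tested concentration, 100 μM. Duplicates, ≥3 independent experiments.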

Cannabinoid receptor 1 [2] = molecular target: T1, Cannabinoid receptor 1; assay: Displacement of [3H]-CP55940 from human CB1 receptor expressed in human HEK293-EBNA cells incubated for 60 mins by radioligand competitive binding assay based liquid scintillation counter; type: cell-based
Cannabinoid receptor 2 [3] = molecular target: T2, Cannabinoid receptor 2 (Homo sapiens, UniProt P34972); assay: Agonist activity at human CB2 receptor expressed in mouse AtT20 cells incubated for 60 mins by FLIPR membrane potential assay; type: functional, cell-based
T2 sequence (P34972 whole entry): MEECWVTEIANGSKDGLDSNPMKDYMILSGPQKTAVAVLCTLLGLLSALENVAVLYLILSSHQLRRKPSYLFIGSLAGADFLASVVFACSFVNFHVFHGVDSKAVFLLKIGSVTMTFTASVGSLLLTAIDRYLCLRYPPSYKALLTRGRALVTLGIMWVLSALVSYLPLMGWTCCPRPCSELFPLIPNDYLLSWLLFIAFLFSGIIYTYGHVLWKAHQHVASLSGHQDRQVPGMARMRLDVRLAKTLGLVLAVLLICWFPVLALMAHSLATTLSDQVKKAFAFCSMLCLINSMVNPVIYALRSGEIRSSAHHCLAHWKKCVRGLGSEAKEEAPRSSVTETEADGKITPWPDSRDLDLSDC

Cannabinoid receptor 2 [4] = molecular target: T2, Cannabinoid receptor 2; assay: Displacement of [3H]-CP55940 from N-terminal 3HA-tagged human CB2 receptor expressed in human HEK293-EBNA cells incubated for 60 mins by radioligand competitive binding assay based liquid scintillation counter; type: cell-based
Cannabinoid receptor 2 [5] = molecular target: T2, Cannabinoid receptor 2; assay: Agonist activity at CB2 receptor (unknown origin) expressed in human HEK293T cells co-expressing beta-arrestin2 assessed as beta-arrestin2 recruitment by measuring maximal luminescence using furimazine as substrate at 100 uM by Nano-Glo live cell reagent assay relative to CP55940; type: functional, cell-based; conditions: filed as agonist; outline: as §1
Cannabinoid receptor 1 [6] = molecular target: T1, Cannabinoid receptor 1; assay: Agonist activity at human CB1 receptor expressed in mouse AtT20 cells assessed as maximal agonist effect by measuring fluorescence at 10 uM incubated for 60 mins by FLIPR membrane potential assay relative to CP55940; type: functional, cell-based
Outline: (§2)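 AtT20 FlpIn cells stably expressing human CB1 or CB2, plated overnight in L-15 with 1% FBS. Loaded 60 min at 37 °C with FLIPR blue membrane potential dye, pH 7.4 buffer. Fluorescence (ex 530/em 565 nm) read every 2 s; 2 min baseline, then drug added. Change in fluorescence versus baseline minus vehicle (DMSO 0.1%/BSA 0.01% final), normalised to 1 μM CP55,940. Response taken at 10 μM where <50% change.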

Cannabinoid receptor 1 [7] = molecular target: T1, Cannabinoid receptor 1; assay: Agonist activity at CB1 receptor (unknown origin) expressed in human HEK293T cells co-expressing beta-arrestin2 assessed as beta-arrestin2 recruitment using furimazine as substrate by Nano-Glo live cell reagent assay; type: functional, cell-based
Outline: (§3)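 βarr2 recruitment by NanoBiT split-luciferase complementation in HEK293T stably expressing CB1-βarr2 or CB2-βarr2. Nano-Glo Live Cell reagent (furimazine) equilibrated 10 min before compound, then luminescence monitored continuously 2 h. Stocks in methanol, diluted in MeOH/Opti-MEM. EC50 from four-parameter logistic fit. Duplicates in ≥3 independent experiments.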

Cannabinoid receptor 2 [8] = molecular target: T2, Cannabinoid receptor 2; assay: Agonist activity at human CB2 receptor expressed in mouse AtT20 cells assessed as maximal agonist effect by measuring fluorescence at 10 uM incubated for 60 mins by FLIPR membrane potential assay relative to CP55940; type: functional, cell-based; conditions: filed as agonist; outline: as §2
Cannabinoid receptor 1 [9] = molecular target: T1, Cannabinoid receptor 1; assay: Agonist activity at human CB1 receptor expressed in mouse AtT20 cells incubated for 60 mins by FLIPR membrane potential assay; type: functional, cell-based
Cannabinoid receptor 2 [10] = molecular target: T2, Cannabinoid receptor 2; assay: Agonist activity at CB2 receptor (unknown origin) expressed in human HEK293T cells co-expressing beta-arrestin2 assessed as beta-arrestin2 recruitment using furimazine as substrate by Nano-Glo live cell reagent assay; type: functional, cell-based; outline: as §3
[11] = Toxicity in C57BL/6J mouse assessed as reduction in body temperature at 0.1 mg/kg,ip measured after 2.5 hrs by radio-biotelemetry analysis; type: organism-based; conditions: in vivo
Outline: (§4)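 Male C57BL/6J mice (four per cohort) fitted with intraperitoneal biotelemetry transmitters, 10 days' recovery. Compound in EtOH/polysorbate 80/saline (5:5:90) given i.p. at 10 μL/g after baseline vehicle injection; escalating doses 0.03 to 10 mg/kg, one every three days.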

Cannabinoid receptor 1 [12] = molecular target: T1, Cannabinoid receptor 1; assay: Agonist activity at human CB1 receptor expressed in mouse AtT20 cells at 10 uM incubated for 60 mins by FLIPR membrane potential assay; type: functional, cell-based; outline: as §2
[13] = Toxicity in C57BL/6J mouse assessed as reduction in body temperature upto 10 mg/kg,ip measured after 2.5 hrs by radio-biotelemetry analysis; type: organism-based; conditions: in vivo; outline: as §4
[14] = Toxicity in C57BL/6J mouse assessed as reduction in body temperature at 10 mg/kg,ip measured after 2.5 hrs by radio-biotelemetry analysis; type: organism-based; conditions: in vivo; outline: as §4

Row | Compound | Emax (Cannabinoid receptor 1 [1]; filed as agonist) [%] | Ki (Cannabinoid receptor 1 [2]) [µM] | EC50 (Cannabinoid receptor 2 [3]) [µM] | Ki (Cannabinoid receptor 2 [4]) [µM] | Emax (Cannabinoid receptor 2 [5]) [%] | Emax (Cannabinoid receptor 1 [6]; filed as agonist) [%] | EC50 (Cannabinoid receptor 1 [7]; read-out: EC50) [µM] | Emax (Cannabinoid receptor 2 [8]) [%] | EC50 (Cannabinoid receptor 1 [9]) [µM] | EC50 (Cannabinoid receptor 2 [10]) [µM] | Activity [11] | Emax (Cannabinoid receptor 1 [1]) [%] | Activity (Cannabinoid receptor 1 [12]) [%] | Emax (Cannabinoid receptor 1 [6]) [%] | EC50 (Cannabinoid receptor 1 [7]; read-out: pEC50 (converted)) [µM] | Activity [13] | Activity [14]
1 | CCCCn1cc(C(=O)N[C@@H](Cc2ccccc2)C(N)=O)c2ccccc21 | 50 | 0.307 | 0.04 | 0.148 | 76 | 93 | 15.5 | 92 | 5.09 | 0.209 | – | – | – | – | – | – | –
2 | CCCCn1nc(C(=O)N[C@H](C(N)=O)C(C)C)c2ccccc21 | 622 | 0.00118 | 0.0042 | 0.00646 | 91 | 114 | 0.187 | 103 | 0.0074 | 0.0137 | – | – | – | – | – | – | –
3 | CCCCn1cc(C(=O)N[C@H](C(N)=O)C(C)C)c2ccccc21 | 390 | 0.0122 | 0.028 | 0.0776 | 94 | 107 | 3.3 | 106 | 0.053 | 0.283 | – | – | – | – | – | – | –
4 | CCCCn1cc(C(=O)N[C@H](C(N)=O)C(C)(C)C)c2ccccc21 | 756 | 0.00134 | 0.006 | 0.00132 | 92 | 115 | 0.139 | 103 | 0.006 | 0.00444 | – | – | – | – | – | – | –
5 | CCCCn1cc(C(=O)N[C@H](C(N)=O)C(C)C)c2cccnc21 | 44 | 0.501 | 0.202 | 0.891 | 88 | 104 | > 60.8 | 100 | 1.49 | 4.62 | – | – | – | – | – | – | –
6 | CCCCn1nc(C(=O)N[C@H](C(N)=O)C(C)(C)C)c2ccccc21 | 728 | 0.000299 | 0.0041 | 0.000912 | 83 | 113 | 0.019 | 101 | 0.00067 | 0.00179 | Toxic | – | – | – | – | – | –
7 | CCCCn1cc(C(=O)N[C@@H](Cc2ccccc2)C(N)=O)c2cccnc21 | – | 0.538 | 0.319 | 2.19 | 53 | – | > 1.05 | 79 | – | 3.63 | – | < 5 | < 50 | 19 | 1.05 | – | –
8 | CCCCn1cc(C(=O)N[C@H](C(N)=O)C(C)(C)C)c2cccnc21 | 406 | 0.0155 | 0.021 | 0.0407 | 85 | 117 | 2.89 | 103 | 0.088 | 0.12 | – | – | – | – | – | – | –
9 | CCCCn1nc(C(=O)N[C@@H](Cc2ccccc2)C(N)=O)c2ccccc21 | 216 | 0.0251 | 0.0068 | 0.0398 | 71 | 95 | 1.17 | 99 | 0.161 | 0.017 | – | – | – | – | – | Toxic | –
10 | CCCCCn1cc(C(=O)N[C@@H](Cc2ccccc2)C(N)=O)c2cccnc21 | – | 0.437 | 0.381 | 0.794 | 52 | – | > 100 | 78 | – | 0.766 | – | 6 | < 50 | 30 | – | – | –
11 | CCCCCn1cc(C(=O)N[C@H](C(N)=O)C(C)C)c2cccnc21 | 278 | 0.0495 | 0.047 | 0.251 | 70 | 112 | 4.15 | 93 | 0.101 | 0.694 | – | – | – | – | – | – | –
12 | CCCCCn1cc(C(=O)c2cccc3ccccc23)c2ccccc21 | 310 | 0.00256 | 0.022 | 0.00955 | 58 | 116 | 0.0355 | 87 | 0.018 | 0.0073 | – | – | – | – | – | – | –
13 | CCCCCn1cc(C(=O)N[C@H](C(N)=O)C(C)(C)C)c2cccnc21 | 544 | 0.00394 | 0.0071 | 0.0204 | 102 | – | 0.147 | 108 | 0.0058 | 0.0222 | – | – | – | – | – | – | Non-Toxic
